≈ marks a conversion by molar mass, not a printed value.
What was measured:
[1] = system: Candida albicans; experiment: Antifungal activity against Candida albicans clinical isolate after 24 hrs by sabouraud dextrose broth based microdilution method; assay type: functional
Outline: (§1)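 Clinical isolates identified by conventional methods and subcultured for purity. Broth microdilution per NCCLS in Sabouraud dextrose broth; compounds dissolved in DMSO and serially diluted; inoculum 10^3/mL. Controls: fungi without compound, medium only. Incubated 24 h at 37 °C. MIC is the lowest concentration with complete growth inhibition by unaided eye. Values are geometric means over isolates per species.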

[2] = system: Nakaseomyces glabratus; experiment: Antifungal activity against Candida glabrata clinical isolate after 24 hrs by sabouraud dextrose broth based microdilution method; assay type: functional; outline: as §1
[3] = system: Staphylococcus haemolyticus; experiment: Antibacterial activity against Staphylococcus haemolyticus after 18 to 22 hrs by broth microdilution method; assay type: functional
Outline: (§2)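 Broth microdilution per NCCLS in Mueller-Hinton II broth; isolates subcultured for purity. Compounds dissolved in DMSO, serial dilutions 256 to 0.5 µg/mL; inoculum 10^5/mL. Controls: organism without compound, medium only. Incubation 18 to 22 h at 35 °C. MIC is the lowest concentration giving complete growth inhibition, read by unaided eye.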

[4] = Cytotoxicity against human Hep2 cells assessed as cell survival at 50 ug/ml after 24 hrs by trypan blue exclusion test (reference value: 87 to 94%); assay type: cell-based, HEp-2; conditions: read-out: Survival
[5] = system: Candida parapsilosis; experiment: Antifungal activity against Candida parapsilosis clinical isolate after 24 hrs by sabouraud dextrose broth based microdilution method; assay type: functional; conditions: Lodderomyces parapsilosis; outline: as §1
[6] = Cytotoxicity against human Hep2 cells assessed as cell survival at 0.05 ug/ml after 24 hrs by trypan blue exclusion test (reference value: 87 to 94%); assay type: cell-based, HEp-2; conditions: read-out: Survival
[7] = system: Escherichia coli; experiment: Antibacterial activity against Escherichia coli at after 18 to 22 hrs by broth microdilution method; assay type: functional; outline: as §2
[8] = system: Staphylococcus warneri; experiment: Antibacterial activity against Staphylococcus warneri after 18 to 22 hrs by broth microdilution method; assay type: functional; outline: as §2
[9] = system: Pichia kudriavzevii; experiment: Antifungal activity against Candida krusei clinical isolate after 24 hrs by sabouraud dextrose broth based microdilution method; assay type: functional; outline: as §1
[10] = system: Candida tropicalis; experiment: Antifungal activity against Candida tropicalis clinical isolate after 24 hrs by sabouraud dextrose broth based microdilution method; assay type: functional; outline: as §1
[11] = system: [Candida] sake; experiment: Antifungal activity against Candida sake clinical isolate after 24 hrs by sabouraud dextrose broth based microdilution method; assay type: functional; conditions: Fermentozyma sake; outline: as §1
[12] = Cytotoxicity against human Hep2 cells assessed as cell survival after 24 hrs by trypan blue exclusion method; assay type: cell-based, HEp-2
Outline: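 Hep2 cells grown in DMEM with 10% FBS and 1% streptomycin-penicillin at 37 °C, 5% CO2, used at 60-70% confluency. Seeded at 1 x 10^5/mL and exposed 24 h to five concentrations (0.05-100 µg/mL), DMSO ≤0.5%. Controls: medium alone, DMSO, 1 mM nitroprusside. Cells scraped, recovered 30 min, stained 1:1 with 0.4% Trypan blue, counted by two operators. Means of ≥3 independent experiments.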

[13] = Cytotoxicity against human Hep2 cells assessed as cell survival at 5 ug/ml after 24 hrs by trypan blue exclusion test (reference value: 87 to 94%); assay type: cell-based, HEp-2; conditions: read-out: Survival
[14] = Cytotoxicity against human Hep2 cells assessed as cell survival at 0.5 ug/ml after 24 hrs by trypan blue exclusion test (reference value: 87 to 94%); assay type: cell-based, HEp-2; conditions: read-out: Survival
[15] = Cytotoxicity against human Hep2 cells assessed as cell survival at 100 ug/ml after 24 hrs by trypan blue exclusion test (reference value: 87 to 94%); assay type: cell-based, HEp-2; conditions: read-out: Survival
[16] = system: Klebsiella oxytoca; experiment: Antibacterial activity against Klebsiella oxytoca after 18 to 22 hrs by broth microdilution method; assay type: functional; outline: as §2
[17] = system: Staphylococcus aureus; experiment: Antibacterial activity against Staphylococcus aureus after 18 to 22 hrs by broth microdilution method; assay type: functional; outline: as §2
[18] = system: Enterobacter sp.; experiment: Antibacterial activity against Enterobacter sp. after 18 to 22 hrs by broth microdilution method; assay type: functional; outline: as §2
[19] = system: Proteus mirabilis; experiment: Antibacterial activity against Proteus mirabilis after 18 to 22 hrs by broth microdilution method; assay type: functional; outline: as §2
[20] = system: Enterococcus faecalis; experiment: Antibacterial activity against […] faecalis after 18 to 22 hrs by broth microdilution method; assay type: functional; outline: as §2

Compound | MIC [1] [µg/mL] | MIC [2] [µg/mL] | MIC [3] [µg/mL] | viability at 24 h, 50 ug/ml [4] [%] | MIC [5] [µg/mL] | viability at 24 h, 0.05 ug/ml [6] [%] | MIC [7] [µg/mL] | MIC [8] [µg/mL] | MIC [9] [µg/mL] | MIC [10] [µg/mL] | MIC [11] [µg/mL] | CC50 at 24 h [12] [µg/mL] | viability at 24 h, 5 ug/ml [13] [%] | viability at 24 h, 0.5 ug/ml [14] [%] | viability at 24 h, 100 ug/ml [15] [%] | MIC [16] [µg/mL] | MIC [17] [µg/mL] | MIC [18] [µg/mL] | MIC [19] [µg/mL] | MIC [20] [µg/mL]
C/C(CC(C)C)=N\N=C1/SCC(=O)N1Cc1ccc([N+](=O)[O-])cc1 | 1 (≈ 2.87 µM) | 1 (≈ 2.87 µM) | > 256 | 0 | 2 (≈ 5.74 µM) | 93 | > 256 | > 256 | 2 (≈ 5.74 µM) | 32 (≈ 91.8 µM) | 4 (≈ 11.5 µM) | 32 (≈ 91.8 µM) | 82 | 92.5 | 0 | > 256 | > 256 | > 256 | > 256 | > 256
CC(C)=N/N=C1\SCC(=O)N1CN1C(=O)c2ccccc2C1=O | 4 (≈ 12.1 µM) | 1 (≈ 3.03 µM) | > 256 | 0 | 2 (≈ 6.05 µM) | 86 | > 256 | > 256 | 2 (≈ 6.05 µM) | 1 (≈ 3.03 µM) | 2 (≈ 6.05 µM) | 22 (≈ 66.6 µM) | 61 | 73 | 0 | > 256 | > 256 | > 256 | > 256 | > 256
O=C1c2ccccc2C(=O)N1CN1C(=O)CS/C1=N\N=C1CCCCC1 | 8 (≈ 21.6 µM) | 16 (≈ 43.2 µM) | > 256 | – | 8 (≈ 21.6 µM) | – | > 256 | > 256 | 16 (≈ 43.2 µM) | 8 (≈ 21.6 µM) | 32 (≈ 86.4 µM) | – | – | – | – | > 256 | > 256 | > 256 | > 256 | > 256
O=C1CS/C(=N\N=C\c2cccc3ccccc23)N1Cc1cccc2ccccc12 | 256 (≈ 625 µM) | 64 (≈ 156 µM) | > 256 | – | 8 (≈ 19.5 µM) | – | > 256 | > 256 | 8 (≈ 19.5 µM) | 32 (≈ 78.1 µM) | 8 (≈ 19.5 µM) | – | – | – | – | > 256 | > 256 | > 256 | > 256 | > 256
O=C1CS/C(=N\N=C2CCCCCC2)N1Cc1ccc([N+](=O)[O-])cc1 | 128 (≈ 355 µM) | 32 (≈ 88.8 µM) | > 256 | – | 8 (≈ 22.2 µM) | – | > 256 | > 256 | 4 (≈ 11.1 µM) | 16 (≈ 44.4 µM) | 4 (≈ 11.1 µM) | – | – | – | – | > 256 | > 256 | > 256 | > 256 | > 256
O=C1CS/C(=N\N=C\c2cccnc2)N1Cc1cccc2ccccc12 | 4 (≈ 11.1 µM) | 8 (≈ 22.2 µM) | > 256 | – | 32 (≈ 88.8 µM) | – | > 256 | > 256 | 32 (≈ 88.8 µM) | 8 (≈ 22.2 µM) | 32 (≈ 88.8 µM) | – | – | – | – | > 256 | > 256 | > 256 | > 256 | > 256
O=C1CS/C(=N\N=C2CCCCC2)N1Cc1ccc([N+](=O)[O-])cc1 | 8 (≈ 23.1 µM) | 32 (≈ 92.4 µM) | > 256 | – | 8 (≈ 23.1 µM) | – | > 256 | > 256 | 16 (≈ 46.2 µM) | 8 (≈ 23.1 µM) | 16 (≈ 46.2 µM) | – | – | – | – | > 256 | > 256 | > 256 | > 256 | > 256
CC1CCCC/C1=N\N=C1/SCC(=O)N1CN1C(=O)c2ccccc2C1=O (stereo not drawn) | 4 (≈ 10.4 µM) | 8 (≈ 20.8 µM) | > 256 | – | 16 (≈ 41.6 µM) | – | > 256 | > 256 | 16 (≈ 41.6 µM) | 2 (≈ 5.2 µM) | 2 (≈ 5.2 µM) | – | – | – | – | > 256 | > 256 | > 256 | > 256 | > 256
O=C1c2ccccc2C(=O)N1CN1C(=O)CS/C1=N\N=C\c1ccco1 | 2 (≈ 5.43 µM) | 8 (≈ 21.7 µM) | > 256 | – | 2 (≈ 5.43 µM) | – | > 256 | > 256 | 4 (≈ 10.9 µM) | 8 (≈ 21.7 µM) | 2 (≈ 5.43 µM) | – | – | – | – | > 256 | > 256 | > 256 | > 256 | > 256

— ChEMBL document CHEMBL3739379, “Anti-Candida activity and cytotoxicity of a large library of new N-substituted-1,3-thiazolidin-4-one derivatives” (Eur J Med Chem, 2016)
